Measured values of several laboratories.
Each line is one published result; the experiments were not run side by side.
Target: Muscle, skeletal receptor tyrosine-protein kinase (MUSK, Homo sapiens, UniProt O15146)
Residues used in one study (O15146 24-869): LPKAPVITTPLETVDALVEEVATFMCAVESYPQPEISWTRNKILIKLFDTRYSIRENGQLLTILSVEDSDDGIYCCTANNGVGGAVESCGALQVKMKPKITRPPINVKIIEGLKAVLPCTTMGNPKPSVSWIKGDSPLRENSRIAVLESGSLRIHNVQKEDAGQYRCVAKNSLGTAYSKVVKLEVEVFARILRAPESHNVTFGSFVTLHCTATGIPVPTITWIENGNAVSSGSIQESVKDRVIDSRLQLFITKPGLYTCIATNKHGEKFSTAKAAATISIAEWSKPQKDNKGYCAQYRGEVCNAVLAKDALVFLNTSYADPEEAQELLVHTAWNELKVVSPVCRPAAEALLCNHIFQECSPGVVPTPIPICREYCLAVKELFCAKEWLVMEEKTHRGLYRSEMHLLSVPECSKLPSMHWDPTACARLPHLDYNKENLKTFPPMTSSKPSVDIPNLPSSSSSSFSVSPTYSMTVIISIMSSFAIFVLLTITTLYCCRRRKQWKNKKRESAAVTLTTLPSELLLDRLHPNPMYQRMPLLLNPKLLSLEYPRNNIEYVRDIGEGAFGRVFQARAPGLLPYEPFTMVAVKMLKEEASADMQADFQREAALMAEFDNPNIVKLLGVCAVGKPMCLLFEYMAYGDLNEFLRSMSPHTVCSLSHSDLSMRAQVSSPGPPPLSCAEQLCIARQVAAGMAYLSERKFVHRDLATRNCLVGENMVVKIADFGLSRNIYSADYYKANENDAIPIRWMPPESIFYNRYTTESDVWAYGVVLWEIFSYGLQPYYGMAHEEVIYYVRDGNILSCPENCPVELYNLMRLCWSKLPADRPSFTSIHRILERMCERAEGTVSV

CC(=O)N1CCC(c2ccc(C(=O)NC(=N)N)cc2C(F)(F)F)CC1 — remaining binding (cell-free assay; competition with immobilised ligand; 1 µM): 100%
COc1cc2ncnc(Nc3ccc(Oc4ccccc4)c(C)c3C)c2cc1OC — inhibition (enzyme activity; inhibitor; 1 µM): -2%
O=C(Nc1cccnn1)N1CC(C/C=C/c2cncc(Oc3ccc(C(F)(F)F)cn3)n2)C1 — remaining binding (cell-free assay; competition with immobilised ligand; 1 µM): 97%
Cc1ccc(Nc2nccc(N(C)c3ccc4c(C)n(C)nc4c3)n2)cc1S(N)(=O)=O — inhibition (enzyme activity; inhibitor; 10 µM): 97%
Cc1ccc(C(=O)NCc2ccsc2)cc1C#Cc1cn(C(C)C)c2ncnc(N)c12 — activity vs control (enzyme activity; inhibitor; 1 µM): 73%
CCN(CC)CCNC(=O)c1c(C)[nH]c(/C=C2\C(=O)Nc3ccc(F)cc32)c1C — inhibition (enzyme activity; inhibitor; 10 µM): 90%
Cc1cnc(NC2CCOCC2)nc1-n1cnc(C(=O)NC(CN)c2cc(F)cc(Cl)c2)c1 (stereo not shown) — remaining activity (enzyme activity; inhibitor; radiometric; 1 µM): 97%
Cc1ccc(C(=O)Nc2ccc(CN3CCN(C)CC3)c(C(F)(F)F)c2)cc1C#Cc1cnc2cccnn12 — remaining activity (enzyme activity; inhibitor; 23.5 nM): 8%
O=C1Nc2ccc(Cl)cc2C1=Cc1cc(Cl)c(O)c(Cl)c1 — remaining signal (cell-free assay; 0.5 µM): 65.5%
Cc1cc(NC(=O)c2cccc3cc(-c4cccc5[nH]nc(N)c45)ccc23)ccc1F — activity vs control (enzyme activity; inhibitor; 0.1 µM): 99%
CC(=O)Nc1c(C(C)=O)c(=O)n(C)c2nc(-c3ccc(Cl)cc3Cl)c(-c3ccc(Cl)cc3)cc12 — remaining binding (cell-free assay; competition with immobilised ligand; 1 µM): 100%
COc1cc(C)c(Sc2cnc(NC(=O)c3ccc(N4CCN(CCCCCCCNC(=O)COc5cccc6c5C(=O)N(C5CCC(=O)NC5=O)C6=O)CC4)cc3)s2)cc1C(=O)N1CCN(C(C)=O)CC1 (stereo not shown) — inhibition (cell-free assay; 1 µM): > 90%
O=C(NCCCC1CCCCC1)c1ccc(CNC(=O)c2cnn(-c3ccccc3)c2C(F)(F)F)cc1 — remaining binding (cell-free assay; competition with immobilised ligand; 0.1 µM): 100%
O=C(Nc1cnn(-c2csc(C(=O)NC3COC3)c2)c1)Nc1c(F)cccc1Cl — remaining activity (enzyme activity; inhibitor; 5 µM): 86.8%
O=C(NC[C@@H]1[C@H]2CN(C(=O)OCc3cc(C(F)(F)F)cc(C(F)(F)F)c3)C[C@@H]12)c1ccc2[nH]nnc2c1 — remaining binding (cell-free assay; competition with immobilised ligand; 1 µM): 77%
CCCOc1ccc(OC)c(F)c1C(=O)c1ccc(C(=O)N[C@@H]2CNC[C@H]2NC(=O)c2ccc3[nH]ncc3c2)cc1 — remaining activity (enzyme activity; inhibitor; 10 µM): -1%
